EBV gp42 block: inhibitors of Epstein-Barr virus glycoprotein 42; Q1HVG2; Fluorescence polarization binding assay, mP read-out; inhibition, % (tested at 21.74 µM); 220,000 tested, 0.42% active; in the data active = inhibition above about 50%
Target sequence (Q1HVG2 whole entry, looked up): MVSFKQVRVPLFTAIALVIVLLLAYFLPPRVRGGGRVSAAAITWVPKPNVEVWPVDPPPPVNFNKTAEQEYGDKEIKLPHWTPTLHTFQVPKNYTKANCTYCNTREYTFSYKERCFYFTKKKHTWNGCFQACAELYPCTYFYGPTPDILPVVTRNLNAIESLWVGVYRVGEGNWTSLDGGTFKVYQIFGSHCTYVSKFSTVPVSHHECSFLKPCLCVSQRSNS
GRIN3A LBD mod: modulators (binders) of human NR3A ligand-binding domain; NR3A LBD differential scanning fluorimetry, Tm shift; 0% = protein alone, 100% = glycine-bound protein; Tm shift relative to glycine control, % at 25 µM; 340,000 tested, 2.5% active; AID 1259313;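 active = melting temperature shift of at least 10% of the positive control shift, at one fixed dose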
WT yeast gro inh: growth inhibition of WT yeast, mitochondrial fusion screen | mitochondrial fusion phenotypic screen, WT strain | inhibition, % at 10 µM | 190,000 tested, 2.1% active | AID 1362; in the data active = inhibition above about 58%; tested in S. cerevisiae
MPTP inh: permeability transition pore inhibition | isolated mouse mitochondria, Ca2+ swelling absorbance, 30 min | inhibition, % at 10 µM | 360,000 tested, 1.4% active;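 active = inhibition of 50% or more, scaled per plate between neutral and stimulator controls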;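 also: 0% = DMSO wells given calcium and 100% = 1 mM EGTA wells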
CHOP inh: inhibitors of CHOP induction in ER stress response; CHO-K1 CHOP-promoter luciferase, tunicamycin-induced, 15-18 h; 220,000 tested, 3.8% active; inhibition, % at 10 µM; AID 2732;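 active = compounds that reduced the stress-induced luciferase reporter signal by more than about 70% of percent inhibition, limit read from the data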;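 also: 0% = tunicamycin plus vehicle and 100% = wells without tunicamycin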
TbMetRS inhib: blocks T. brucei methionyl-tRNA synthetase activity. purified T. brucei MetRS, ATP depletion, Kinase-Glo luminescence. inhibition, % at 11.9 µM. 360,000 tested, 0.4% active. AID 624268;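 active = inhibition above a per-plate cutoff of the control wells' mean inhibition plus 3 SD, cut at about 5.5% in these data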;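 also: 0% = DMSO wells median and 100% = median of wells with control inhibitor compound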
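Dosing: 11.9 µM compound single dose, 0.9% DMSO; Assay system: purified T. brucei MetRS enzyme; Measured by: Kinase-Glo luciferase luminescence reporting remaining unconsumed ATP; Schedule: 15 min plus 2 h at 25 °C.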
* hit, by the source's call; x = not tested or not shown. Most compounds without a hit are left out; they make up all but 6.4% or so of the library.

SMILES	EBV gp42 block	GRIN3A LBD mod	WT yeast gro inh	MPTP inh	CHOP inh	TbMetRS inhib
Cc1nc2cc(C(=O)O)ccc2n1-c1ccc(F)cc1F	2	15*	-9	3	-14	-1
Cc1ccc2nc(/C(C#N)=N/O)[nH]c2c1	-1	-12	-2	3	-12	-1
O=C(Nc1cccc(Cl)c1)c1cc(N=Nc2ccc([N+](=O)[O-])cc2Cl)ccc1O	79*	19*	x	25	36	-1
CCOC(=O)/C(=N\Nc1ccccc1)P(=O)(c1ccccc1)c1ccccc1	7	-1	x	3	7	-1
Cc1nc(-c2cccnc2)sc1C(=O)Nc1ccc(Cl)cc1	-4	-4	4	6	81*	0
CCn1nnc(-c2ccccc2NS(=O)(=O)c2ccc(C(=O)OC)cc2)n1	-4	12*	4	6	-2	0
COc1ccc(-c2ccnc3nc(Sc4ncc(C(F)(F)F)cc4Cl)nn23)cc1	0	-1	18	0	63	-1
CCOC(=O)Cc1c(C)nc2cc(-c3ccc(C)cc3)[nH]n2c1=O	-4	0	-2	0	-10	-1
COc1ccc2nc(C(F)(F)C(F)(F)F)c(C#N)c(N)c2c1	2	22*	-3	5	81*	0
Cc1[nH]n(-c2ccccc2)c(=O)c1C=NCc1ccncc1	-12	0	x	1	1	-1
O=C(CSc1nc2ccccc2s1)Nc1ccc2c(c1)oc1ccccc12	0	39*	-6	16	-49	1
O=C(O)Cc1cn(-c2ccccc2)nc1-c1ccccc1	0	-2	-21	3	7	0
COCCNC(=S)N(Cc1cccs1)Cc1cc2cccc(C)c2[nH]c1=O	-10	0	11	-2	5	0
CC1=CN2C(=N)/C(=C/c3ccc(Sc4ccc(C)cc4)o3)C(=O)N=C2S1	-16	4	77*	50	17	-1
COc1ccc2[nH]c(=O)c(CN(Cc3cccs3)C(=S)Nc3cccc(C)c3)cc2c1	-7	10*	30	3	57	-2
OC[C@@H]1[C@@H](c2ccc(F)cc2)C(c2cccc(Cl)c2)=NN1c1ccccc1	x	27*	x	1	x	0
CC(C1CC2CCC1C2)n1c(-c2ccco2)n[nH]c1=S (configuration not stated)	-9	-2	72*	-1	-29	1
O=C(CC1Sc2ncnn2C1=O)Nc1ccc(Cl)cc1 (configuration not stated)	-31	-3	-6	x	49	x
COc1c(F)c(F)c(C(=O)Nc2c(C)cc(Br)cc2C)c(F)c1F	1	2	-6	9	4	0
O=C(Nc1ccc(Nc2ccccc2)cc1)c1c(F)c(F)c(F)c(F)c1F	x	15*	x	18	x	4
Cc1ccccc1N=Cc1cc2c(cc1O)OC(N)=C(C#N)C2c1ccccc1 (configuration not stated)	3	6	-1	4	89*	-2
COc1ccc(C(=O)COC(=O)c2ccc(OC)c(OC)c2)cc1OC	-4	-4	14	0	75*	-1
Clc1nccnc1N/N=C/c1ccc(Br)cc1	x	3	x	1	x	-1
O=C(Cn1[nH]c(=O)c2ccccc2c1=O)OCC(=O)N(Cc1ccccc1)Cc1ccccc1	-6	-1	-7	-3	11	-1
Cc1ccc(C)c(N2CCN(C(=S)NC3CCCCC3)CC2)c1	-9	0	1	2	79*	-1
SMILES	EBV gp42 block	GRIN3A LBD mod	WT yeast gro inh	MPTP inh	CHOP inh	TbMetRS inhib
CCNC(=S)N(Cc1ccc2c(c1)OCO2)C1CC(=O)N(c2ccc(OC)cc2)C1=O (configuration not stated)	-8	26*	8	-2	55	-1
O=C(Nc1ccccc1)c1cccc(S(=O)(=O)N2CCCCC2)c1	-7	-2	-10	2	-6	0
COc1ccc(/C=C2/SC(=O)N(CCC(=O)Nc3ccc(S(=O)(=O)Nc4nccs4)cc3)C2=O)cc1	4	6	11	5	29	1
O=C(Nc1ccc2c(c1)OCO2)c1cc(-c2ccc(O)cc2)on1	x	18*	x	-2	x	1
CC(=O)c1c(C)[nH]c(C(=O)OCC(=O)N(CC(C)C)C2CCS(=O)(=O)C2)c1C (configuration not stated)	x	5	x	-1	x	0
O=C(CC1SC(=O)N(c2ccccc2)C1=O)Nc1ccc(Cl)cc1 (configuration not stated)	-11	22*	x	7	4	1
N#CC1=C(N)Nc2ncnn2C1c1ccccc1 (configuration not stated)	-2	x	-12	x	19	x
O=C(NCc1ccc2c(c1)OCO2)c1nnc(Cc2ccc(F)cc2)o1	7	-1	13	-2	26	0
Cc1ccc2nc(-c3cc(N)cc(N)c3)oc2c1	-2	-2	21	1	79*	0
Cc1nnc(NC(=O)c2nn(CC(C)C)c(=O)c3ccccc23)s1	3	0	3	3	-3	-1
COc1ccc(C2=NC(=O)/C(=C\c3cc(OC)c(OC)c(OC)c3)O2)cc1	-13	1	-3	0	89*	-1
Cc1ccc(-c2ccc(C(=O)Nc3cccc(F)c3)o2)c2ccccc12	-17	17*	21	10	4	0
CCOC(=O)C1=C(O)C(=O)NC(c2ccccc2)=C(OCC)C1	-12	0	-19	-1	95*	0
CN1CC(c2ccccc2Cl)C2(COc3ccccc3C2=O)C12C(=O)Nc1ccccc12 (configuration not stated)	-2	-14	59*	8	68	0
CCc1cc2c(COC(=O)c3c(C)noc3C)cc(=O)oc2cc1O	11	-3	-6	14	95*	0
Cc1ccc(NS(=O)(=O)c2cc3c4c(c2)CC(=O)N4CCC3)cc1C	x	2	x	-1	x	0
Nc1cc2c(cc1Br)-c1ccc(F)cc1C2O (configuration not stated)	x	18*	x	0	x	0
O=C(/C=C/c1ccccc1F)c1cccc([N+](=O)[O-])c1	-12	19*	24	3	-43	-1
O=C1C(=O)N(CCN2CCOCC2)C(c2cccc(Cl)c2)/C1=C(\O)c1ccc2c(c1)OCCO2 (configuration not stated)	x	0	x	1	x	0
CCCn1c(=O)n(C)c(=O)c2c(SCC(=O)Nc3cc(C)on3)nc(C(C)(C)C)nc21	x	0	x	0	x	0
COCCCNC(=O)c1ccc2c(=O)n(Cc3ccccc3OC)c(=S)[nH]c2c1	x	0	x	0	x	0
Nc1nn2c(-c3ccccc3)cc(=O)[nH]c2c1N=Nc1ccc(Br)cc1	60*	25*	-30	2	69	0
C=CCONC(=O)c1cc(OCC(F)(F)F)ccc1OCC(F)(F)F	-14	-2	-5	2	71*	-1
COc1cccc(C(=O)n2c(SC)nc3cc4c(cc32)OCCO4)c1	-3	0	-1	0	-31	0
COc1cc(/C=C/C(=O)c2c(O)ccc3c(C)cc(=O)oc23)ccc1O	-16	-2	21	-3	-38	-1
Cc1ccc2oc(/N=C(\N)NC(=O)C(C)(C)C)nc2c1	-10	-1	x	-3	86*	-1

Screening data from PubChem BioAssay.
